In ChEMBL document CHEMBL4052618, “Design, synthesis, SAR discussion, in vitro and in vivo evaluation of novel selective EGFR modulator to inhibit L858R/T790M double mutants” (Eur J Med Chem, 2017):

What was measured:
[1] = target: Epidermal growth factor receptor (Homo sapiens, UniProt P00533, L858R); experiment: Inhibition of human recombinant cytoplasmic GST-tagged EGFR L858R mutant expressed in baculovirus using TK-substrate-biotin preincubated for 15 mins followed by substrate addition measured after 60 mins by FRET-based Z'-Lyte assay
[2] = target: Epidermal growth factor receptor (Homo sapiens, UniProt P00533); experiment: Inhibition of human recombinant cytoplasmic GST-tagged EGFR (668 to 1210 residues) expressed in baculovirus using TK-substrate-biotin preincubated for 15 mins followed by substrate addition measured after 60 mins by FRET-based Z'-Lyte assay
A-431 = experiment: Antiproliferative activity against human A431 cells harboring wild-type EGFR; type: functional, cell-based
HCC827 = experiment: Antiproliferative activity against human HCC827 cells harboring EGFR E746-A750 deletion mutant; type: functional, cell-based
NCI-H1975 = experiment: Antiproliferative activity against human NCI-H1975 cells harboring EGFR L858R/T790M double mutant; type: functional, cell-based
Procedure, shortened: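 A431 was grown in EMEM with 10% FBS; HCC827 and NCI-H1975 were grown in RPMI-1640 with 10% FBS. Cell viability experiments were repeated at least three times.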

[3] = target: Epidermal growth factor receptor (Homo sapiens, UniProt P00533, L858R/T790M); experiment: Inhibition of human recombinant cytoplasmic GST-tagged EGFR T790M/L858R double mutant (668 to 1210 residues) expressed in baculovirus using TK-substrate-biotin preincubated for 15 mins followed by substrate addition measured after 60 mins by FRET-based Z'-Lyte assay
Homo sapiens = species: Homo sapiens; experiment: Selectivity ratio of IC50 for human recombinant cytoplasmic GST-tagged EGFR (668 to 1210 residues) to IC50 for human recombinant cytoplasmic GST-tagged EGFR T790M/L858R double mutant (668 to 1210 residues)
Procedure, shortened: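 HTRF kinase assay on wild-type EGFR and the T790M/L858R mutant, with TK-substrate-biotin, ATP, 1 mM DTT, 1 mM MnCl2 and 5 mM MgCl2. Serially diluted compounds in 1% DMSO were preincubated with kinase for 15 min. The reaction was started with ATP plus substrate, run 60 min at room temperature, then stopped with Strep-XL665/TK Ab-Cryptate and read after 1 h. Run in duplicate, at least three independent IC50 determinations.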

[4] = Half life in monkey liver microsomes; type: ADME, Macaca mulatta, microsome; settings: rhesus monkey
[5] = Half life in dog liver microsomes; type: ADME, Canis lupus familiaris, microsome
[6] = Oral bioavailability in Sprague-Dawley rat at 10 mg/kg administered via gavage after 24 hrs by LC-MS/MS analysis; type: ADME, organism-based; settings: in vivo
Procedure, shortened: (§1)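 Male Sprague-Dawley rats (200-240 g) received 1 mg/kg by tail-vein injection in 2% DMSO, 20% PEG400 and 78% buffered saline, or 10 mg/kg by oral gavage in 0.5% methylcellulose. Orbital sinus blood was drawn into heparinized tubes at 2, 5, 15 and 30 min and at 1, 2, 4, 8, 12 and 24 h, then centrifuged. Plasma was measured by LC/MS/MS in SRM mode, with non-compartmental analysis.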

[7] = Cmax in Sprague-Dawley rat at 10 mg/kg, po administered via gavage after 24 hrs by LC-MS/MS analysis; type: ADME, organism-based; design: dose 10 mg/kg, route oral; settings: in vivo; procedure, shortened: as §1
[8] = Half life in human hepatocytes; type: ADME, cell-based, Hepatocyte
[9] = Intrinsic clearance in monkey liver microsomes; type: ADME, Macaca mulatta, microsome; settings: rhesus monkey, read-out: CLH
[10] = Half life in rat hepatocytes; type: ADME, cell-based, Hepatocyte
[11] = Tmax in Sprague-Dawley rat at 10 mg/kg, po administered via gavage by LC-MS/MS analysis; type: ADME, organism-based; settings: in vivo; procedure, shortened: as §1
[12] = Clearance in Sprague-Dawley rat at 1 mg/kg, iv after 24 hrs by LC-MS/MS analysis; type: ADME, organism-based; settings: in vivo; procedure, shortened: as §1
[13] = Intrinsic clearance in rat liver microsomes; type: ADME, microsome; settings: read-out: CLH
[14] = MRT in Sprague-Dawley rat at 10 mg/kg, po administered via gavage by LC-MS/MS analysis; type: ADME, organism-based; settings: in vivo; procedure, shortened: as §1
[15] = Half life in mouse liver microsomes; type: ADME, microsome
[16] = Half life in rat liver microsomes; type: ADME, microsome
[17] = Half life in Sprague-Dawley rat at 1 mg/kg, iv by LC-MS/MS analysis; type: ADME, organism-based; settings: in vivo
Procedure, shortened: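 Male Sprague-Dawley rats (200-240 g) were dosed either by tail vein at 1 mg/kg in 2% DMSO/20% PEG400/78% buffered saline or by oral gavage at 10 mg/kg in 0.5% methylcellulose. Blood was drawn by orbital sinus puncture at 2 min to 24 h into heparin, and plasma was analysed by LC/MS/MS in SRM mode. Parameters came from non-compartmental analysis.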

[18] = MRT in Sprague-Dawley rat at 1 mg/kg, iv by LC-MS/MS analysis; type: ADME, organism-based; settings: in vivo; procedure, shortened: as §1
[19] = Intrinsic clearance in rat hepatocytes assessed per million cells; type: ADME, cell-based, Hepatocyte
[20] = Intrinsic clearance in mouse liver microsomes; type: ADME, microsome; settings: read-out: CLH
[21] = Intrinsic clearance in dog liver microsomes; type: ADME, Canis lupus familiaris, microsome; settings: read-out: CLH

Chain of Epidermal growth factor receptor (Homo sapiens, UniProt P00533, L858R/T790M) (P00533 25-1210 T790M/L858R limits assumed): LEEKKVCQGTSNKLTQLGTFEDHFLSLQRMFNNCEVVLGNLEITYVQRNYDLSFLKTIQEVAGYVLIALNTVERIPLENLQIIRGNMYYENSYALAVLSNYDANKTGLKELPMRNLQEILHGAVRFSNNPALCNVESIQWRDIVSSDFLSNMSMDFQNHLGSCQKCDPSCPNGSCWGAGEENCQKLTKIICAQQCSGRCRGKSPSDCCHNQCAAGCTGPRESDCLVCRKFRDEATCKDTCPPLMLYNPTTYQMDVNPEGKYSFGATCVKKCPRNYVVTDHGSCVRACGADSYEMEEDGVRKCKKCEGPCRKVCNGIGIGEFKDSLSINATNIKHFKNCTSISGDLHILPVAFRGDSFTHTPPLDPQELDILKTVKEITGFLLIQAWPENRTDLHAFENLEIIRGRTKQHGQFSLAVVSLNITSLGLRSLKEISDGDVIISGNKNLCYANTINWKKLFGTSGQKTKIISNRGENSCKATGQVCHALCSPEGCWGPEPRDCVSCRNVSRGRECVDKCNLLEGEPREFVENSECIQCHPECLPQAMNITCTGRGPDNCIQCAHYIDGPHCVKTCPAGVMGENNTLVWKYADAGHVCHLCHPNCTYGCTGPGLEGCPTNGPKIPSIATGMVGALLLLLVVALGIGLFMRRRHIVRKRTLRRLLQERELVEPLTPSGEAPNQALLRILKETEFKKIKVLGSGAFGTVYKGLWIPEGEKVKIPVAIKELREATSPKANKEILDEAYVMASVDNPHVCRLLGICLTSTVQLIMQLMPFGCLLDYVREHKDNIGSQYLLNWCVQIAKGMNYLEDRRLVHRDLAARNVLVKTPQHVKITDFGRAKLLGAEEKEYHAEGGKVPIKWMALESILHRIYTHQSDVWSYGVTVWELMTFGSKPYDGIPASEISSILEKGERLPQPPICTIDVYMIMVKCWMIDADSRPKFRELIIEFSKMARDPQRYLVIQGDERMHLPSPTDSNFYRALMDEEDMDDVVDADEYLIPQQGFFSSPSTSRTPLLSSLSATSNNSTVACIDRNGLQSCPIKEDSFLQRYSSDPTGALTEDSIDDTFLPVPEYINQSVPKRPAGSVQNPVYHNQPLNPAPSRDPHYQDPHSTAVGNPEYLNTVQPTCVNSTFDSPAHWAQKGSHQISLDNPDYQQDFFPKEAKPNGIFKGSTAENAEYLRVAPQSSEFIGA
Chain of Epidermal growth factor receptor (Homo sapiens, UniProt P00533) (P00533 whole entry, the tested form may be a part): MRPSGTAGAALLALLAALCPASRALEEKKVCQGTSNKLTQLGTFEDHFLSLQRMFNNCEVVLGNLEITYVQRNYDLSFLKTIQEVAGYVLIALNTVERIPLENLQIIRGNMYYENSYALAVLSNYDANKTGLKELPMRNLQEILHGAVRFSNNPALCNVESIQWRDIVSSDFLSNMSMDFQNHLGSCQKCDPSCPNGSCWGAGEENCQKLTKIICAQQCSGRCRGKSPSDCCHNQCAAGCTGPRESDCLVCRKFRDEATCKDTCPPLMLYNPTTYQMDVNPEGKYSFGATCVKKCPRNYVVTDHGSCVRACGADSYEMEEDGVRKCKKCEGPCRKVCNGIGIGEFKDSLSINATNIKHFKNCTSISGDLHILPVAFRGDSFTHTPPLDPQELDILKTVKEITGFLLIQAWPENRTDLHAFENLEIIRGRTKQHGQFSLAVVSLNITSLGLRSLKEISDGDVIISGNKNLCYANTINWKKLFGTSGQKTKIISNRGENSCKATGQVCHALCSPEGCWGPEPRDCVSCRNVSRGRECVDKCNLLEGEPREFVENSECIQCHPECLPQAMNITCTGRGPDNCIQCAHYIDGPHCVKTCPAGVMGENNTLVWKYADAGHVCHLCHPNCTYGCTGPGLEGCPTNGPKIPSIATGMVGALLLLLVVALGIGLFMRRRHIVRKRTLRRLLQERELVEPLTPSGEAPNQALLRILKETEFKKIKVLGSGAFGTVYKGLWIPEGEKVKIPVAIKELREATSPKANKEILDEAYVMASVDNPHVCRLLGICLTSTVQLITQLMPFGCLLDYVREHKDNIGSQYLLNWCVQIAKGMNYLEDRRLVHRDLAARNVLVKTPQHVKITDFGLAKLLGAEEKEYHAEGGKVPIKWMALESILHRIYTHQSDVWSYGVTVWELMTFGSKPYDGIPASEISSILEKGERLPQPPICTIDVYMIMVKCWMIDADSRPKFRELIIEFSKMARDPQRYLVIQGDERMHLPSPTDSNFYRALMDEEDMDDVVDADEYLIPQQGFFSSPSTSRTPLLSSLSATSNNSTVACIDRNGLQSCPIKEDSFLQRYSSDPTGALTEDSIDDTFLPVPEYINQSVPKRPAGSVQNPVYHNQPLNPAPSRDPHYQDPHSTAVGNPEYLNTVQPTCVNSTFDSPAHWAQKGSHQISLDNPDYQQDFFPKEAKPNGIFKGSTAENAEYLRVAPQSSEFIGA
Chain of Epidermal growth factor receptor (Homo sapiens, UniProt P00533, L858R) (P00533 25-1210 L858R limits assumed): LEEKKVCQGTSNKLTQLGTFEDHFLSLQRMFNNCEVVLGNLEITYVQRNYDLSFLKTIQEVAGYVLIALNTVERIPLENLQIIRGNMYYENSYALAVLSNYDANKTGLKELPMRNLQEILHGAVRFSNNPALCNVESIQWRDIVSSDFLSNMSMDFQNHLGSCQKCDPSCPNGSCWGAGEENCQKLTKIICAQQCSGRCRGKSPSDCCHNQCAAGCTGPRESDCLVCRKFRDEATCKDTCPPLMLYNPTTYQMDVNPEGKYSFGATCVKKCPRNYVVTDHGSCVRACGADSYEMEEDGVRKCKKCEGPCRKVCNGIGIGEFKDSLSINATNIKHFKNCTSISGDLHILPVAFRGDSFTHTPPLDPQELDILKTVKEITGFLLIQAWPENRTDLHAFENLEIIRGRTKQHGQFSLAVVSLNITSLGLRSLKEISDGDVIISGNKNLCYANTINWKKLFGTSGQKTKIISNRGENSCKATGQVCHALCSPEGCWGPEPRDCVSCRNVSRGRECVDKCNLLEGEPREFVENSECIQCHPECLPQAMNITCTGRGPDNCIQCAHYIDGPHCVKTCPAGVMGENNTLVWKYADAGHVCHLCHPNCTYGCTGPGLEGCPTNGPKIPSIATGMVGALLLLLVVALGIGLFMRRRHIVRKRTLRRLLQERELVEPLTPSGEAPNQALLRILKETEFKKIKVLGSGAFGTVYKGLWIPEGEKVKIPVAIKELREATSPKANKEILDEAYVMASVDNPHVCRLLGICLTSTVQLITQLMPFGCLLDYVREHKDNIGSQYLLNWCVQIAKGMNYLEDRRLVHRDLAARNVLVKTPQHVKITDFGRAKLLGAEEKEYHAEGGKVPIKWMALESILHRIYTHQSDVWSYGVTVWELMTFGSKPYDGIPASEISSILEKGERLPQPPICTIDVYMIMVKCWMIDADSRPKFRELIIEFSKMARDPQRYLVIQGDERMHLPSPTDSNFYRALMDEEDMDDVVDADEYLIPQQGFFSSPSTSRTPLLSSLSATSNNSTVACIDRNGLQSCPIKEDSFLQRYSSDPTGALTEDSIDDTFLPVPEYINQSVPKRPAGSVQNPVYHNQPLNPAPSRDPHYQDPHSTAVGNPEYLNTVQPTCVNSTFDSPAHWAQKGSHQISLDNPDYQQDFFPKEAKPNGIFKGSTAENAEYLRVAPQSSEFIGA

SMILES	IC50 [1]	IC50 ([2]; read-out: IC50)	IC50 (A-431)	IC50 (HCC827)	IC50 (NCI-H1975)	IC50 [3]	Ratio IC50 (Homo sapiens)	also measured
C=CC(=O)Nc1cc(Nc2nccc(-c3cn4c5c(cccc35)CCC4)n2)c(OC)cc1N1CCC(CN(C)C)C1 (stereo unspecified)	4 nM	8.8 nM	514 nM	71.7 nM	99.9 nM	1.9 nM	–	–
C=CC(=O)Nc1cc(Nc2nc(OC)cc(-c3cn(C)c4ccccc34)n2)c(OC)cc1N(C)CCN(C)C	155 nM	685 nM	> 10000 nM	1170 nM	320 nM	13 nM	–	–
C=CC(=O)Nc1cc(Nc2nccc(-n3cc(C)c4ccccc43)n2)c(OC)cc1N(C)CCN(C)C	186 nM	715 nM	–	–	–	287 nM	2.5	–
C=CC(=O)Nc1cc(Nc2nccc(-c3cn4c5c(cccc35)CCC4)n2)c(OC)cc1N1CCN(C)CC1	64.3 nM	877 nM	–	–	–	55.5 nM	15.8	–
C=CC(=O)Nc1cc(Nc2nccc(-c3cn4c5c(cccc35)CCC4)n2)c(OC)cc1N1CC(CCN(C)C)C1	14.5 nM	251 nM	–	–	–	11.8 nM	21.3	–
C=CC(=O)Nc1cc(Nc2nccc(-c3cn4c5c(cccc35)CCC4)n2)c(OC)cc1N1CCNC(=O)C1	428 nM	–	–	–	–	1230 nM	–	IC50 [2]: Not Active
C=CC(=O)Nc1cc(Nc2nccc(-c3cn4c5c(cccc35)CCC4)n2)c(OC)cc1N1CC(N(C)C)C1	13.6 nM	63.9 nM	1120 nM	98.2 nM	143 nM	4.9 nM	–	–
C=CC(=O)Nc1cc(Nc2nccc(-c3cn4c5c(cccc35)CCC4)n2)c(OC)cc1N(C)CCN(C)C(C)=O	386 nM	> 1000 nM	–	–	–	188 nM	> 5.3	–
C=CC(=O)Nc1cc(Nc2cc(-c3cn(C)c4ccccc34)nc(OC)n2)c(OC)cc1N(C)CCN(C)C	123 nM	636 nM	> 10000 nM	925 nM	210 nM	10.9 nM	–	–
C=CC(=O)Nc1cc(Nc2cc(-c3cn4c5c(cccc35)CCC4)nc(OC)n2)c(OC)cc1N(C)CCN(C)C	181 nM	543 nM	–	–	–	22 nM	–	–
C=CC(=O)Nc1cc(Nc2cc(-c3cn4c5c(cccc35)CCC4)ncn2)c(OC)cc1N(C)CCN(C)C	1.2 nM	3.1 nM	122 nM	24.3 nM	37.8 nM	2.6 nM	–	–
C=CC(=O)Nc1cc(Nc2nccc(-c3cn4c5c(cccc35)CCC4)n2)c(OC)cc1N1CC(CN(C)C)C1	11.6 nM	202 nM	1470 nM	290 nM	166 nM	6.7 nM	–	–
C=CC(=O)Nc1cc(Nc2nccc(-c3cn4c5c(cccc35)CCC4)n2)c(OC)cc1N(C)CCO	192 nM	838 nM	–	–	–	34.8 nM	24.1	–
C=CC(=O)Nc1cc(Nc2nccc(-c3cn4c5c(cccc35)CCC4)n2)c(OC)cc1N(C)CC(=O)N(C)C	498 nM	> 1000 nM	–	–	–	278 nM	> 3.6	–
C=CC(=O)Nc1cc(Nc2ncnc(-c3cn(C)c4ccccc34)c2OC)c(OC)cc1N(C)CCN(C)C	55.5 nM	222 nM	–	–	–	212 nM	1	–
C=CC(=O)Nc1cc(Nc2ncnc(-c3cn(C)c4ccccc34)c2F)c(OC)cc1N(C)CCN(C)C	9.9 nM	32.1 nM	–	–	–	94.8 nM	0.34	–
C=CC(=O)Nc1cc(Nc2nccc(-c3cn(C)c4ccccc34)n2)c(OC)cc1N(C)CCN(C)C [OSIMERTINIB]	–	–	–	–	[…]	–	–	half-life [4]: […]; half-life [5]: 0.35 h; bioavailability [6]: […]; Cmax [7]: […]; half-life [8]: […]; CLint scaled [9]: […]; half-life [10]: 0.963 h; Tmax [11]: […]; clearance [12]: […]; CLint scaled [13]: […]; MRT [14]: […]; half-life [15]: […]; half-life [16]: 1.04 h; half-life [17]: […]; MRT [18]: […]; CLH [19]: […]; CLint scaled [20]: […]; CLint scaled [21]: […]
C=CC(=O)Nc1cc(Nc2nccc(-n3ncc4ccccc43)n2)c(OC)cc1N(C)CCN(C)C	> 600 nM	–	–	–	–	> 600 nM	–	IC50 [2]: Not Active
C=CC(=O)Nc1cc(Nc2cc(-c3cn(C)c4ccccc34)nc(C)n2)c(OC)cc1N(C)CCN(C)C	46.5 nM	192 nM	–	–	–	60.6 nM	3.2	–
C=CC(=O)Nc1cc(Nc2cc(-c3cn(C)c4ccccc34)ncn2)c(OC)cc1N(C)CCN(C)C	2.2 nM	2.3 nM	128 nM	16.2 nM	33.8 nM	1.6 nM	–	–
